Measured values reported in ChEMBL document CHEMBL1143790, “Effect of substituents on diarylmethanes for antitubercular activity” (2007).
Values after ≈ are worked out from the molar mass of the structure shown.

Assays:
Format in all cases: functional
[1] = Selectivity index, IC50 for vero cells to MIC for Mycobacterium tuberculosis H37Rv
[2] = test system: Mycobacterium tuberculosis; experiment: Antitubercular activity against Mycobacterium tuberculosis H37Rv by MABA assay
[3] = test system: Mycobacterium tuberculosis; experiment: Antitubercular activity against Mycobacterium tuberculosis H37Rv by microdilution method
In short: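 Agar microdilution: serial two-fold compound dilutions in 7H10 agar, with H37Rv as test organism. MIC was the concentration completely inhibiting growth and colony-forming ability of M. tuberculosis.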

[4] = test system: Mycobacterium tuberculosis; experiment: Antitubercular activity against Mycobacterium tuberculosis H37Rv by BACTEC method
In short: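 Radiometric BACTEC 12B (7H12) broth; compounds from 1 mg/mL DMSO stock, DMSO-only controls, isoniazid and rifampin references. H37Rv inoculated at 10⁴–10⁵ CFU/mL, plus 1:100-diluted inoculum control. Incubated at 37 °C with daily GI readings until the 1:100 control reached GI 30. MIC was the concentration giving a final GI below the 1:100 control ([…] inhibition).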

## COc1ccc(C(c2ccc(OCCN3CCCCC3)cc2)c2cn(S(=O)(=O)c3ccccc3)c3ccccc23)cc1 (centres undefined)
[1]
  Selectivity index: 10
[2]
  MIC: 6.25 µg/mL (≈ 10.8 µM)
[3]
  MIC: 6.25 µg/mL (≈ 10.8 µM)
[4]
  MIC: 6.25 µg/mL (≈ 10.8 µM)

## COc1ccc(Cc2ccc(OCCN3CCCCC3)cc2)cc1
[2]
  MIC: > 25 µg/mL
[3]
  MIC: > 25 µg/mL

## COc1ccc(C(c2ccc(OCCN(C)C)cc2)c2cn(S(=O)(=O)c3ccccc3)c3ccccc23)cc1 (centres undefined)
[2]
  MIC: > 25 µg/mL
[3]
  MIC: > 12.5 µg/mL

## CN(C)CCOc1ccc(C(c2ccc(O)cc2)c2cc3ccccc3c3ccccc23)cc1 (centres undefined)
[2]
  MIC: 25 µg/mL (≈ 55.9 µM)
[3]
  MIC: 12.5 µg/mL (≈ 27.9 µM)
[4]
  MIC: 12.5 µg/mL (≈ 27.9 µM)

## CCN(CC)CCOc1ccc(C(c2ccc(O)cc2)c2cc3ccccc3c3ccccc23)cc1 (centres undefined)
[2]
  MIC: 25 µg/mL (≈ 52.6 µM)
[3]
  MIC: 12.5 µg/mL (≈ 26.3 µM)
[4]
  MIC: 12.5 µg/mL (≈ 26.3 µM)

## CCN(CC)CCOc1ccc(C(c2ccc(OC)cc2)c2cccnc2)cc1 (centres undefined)
[2]
  MIC: > 25 µg/mL
[3]
  MIC: > 25 µg/mL
[4]
  MIC: 12.5 µg/mL (≈ 32 µM)

## COc1ccc(C(c2ccc(OCCN3CCCC3)cc2)c2cccnc2)cc1 (centres undefined)
[2]
  MIC: > 25 µg/mL
[3]
  MIC: > 25 µg/mL
[4]
  MIC: 12.5 µg/mL (≈ 32.2 µM)

## COc1ccc(C(c2ccc(OCCN(C)C)cc2)c2c3ccccc3cc3ccccc23)cc1 (centres undefined)
[2]
  MIC: 12.5 µg/mL (≈ 27.1 µM)
[3]
  MIC: 12.5 µg/mL (≈ 27.1 µM)

## COc1ccc(C(c2ccc(OCCN3CCCC3)cc2)c2cn(S(=O)(=O)c3ccccc3)c3ccccc23)cc1 (centres undefined)
[2]
  MIC: 12.5 µg/mL (≈ 22.1 µM)
[3]
  MIC: 12.5 µg/mL (≈ 22.1 µM)

## CCN(CC)CCOc1ccc(C(c2ccc(OC)cc2)c2cc3ccccc3c3ccccc23)cc1 (centres undefined)
[1]
  Selectivity index: 20
[2]
  MIC: 6.25 µg/mL (≈ 12.8 µM)
[3]
  MIC: 6.25 µg/mL (≈ 12.8 µM)
[4]
  MIC: 6.25 µg/mL (≈ 12.8 µM)

## COc1ccc(C(c2ccc(OCCN3CCCCC3)cc2)c2cc3ccccc3c3ccccc23)cc1 (centres undefined)
[1]
  Selectivity index: 10
[2]
  MIC: 6.25 µg/mL (≈ 12.5 µM)
[3]
  MIC: 6.25 µg/mL (≈ 12.5 µM)
[4]
  MIC: 6.25 µg/mL (≈ 12.5 µM)

## Oc1ccc(C(c2ccc(OCCN3CCCCC3)cc2)c2cc3ccccc3c3ccccc23)cc1 (centres undefined)
[2]
  MIC: 25 µg/mL (≈ 51.3 µM)
[3]
  MIC: 12.5 µg/mL (≈ 25.6 µM)
[4]
  MIC: 12.5 µg/mL (≈ 25.6 µM)

## COc1ccc(C(c2ccc(OCCN(C)C)cc2)c2cc3ccccc3c3ccccc23)cc1 (centres undefined)
[2]
  MIC: 25 µg/mL (≈ 54.2 µM)
[3]
  MIC: 25 µg/mL (≈ 54.2 µM)
[4]
  MIC: 12.5 µg/mL (≈ 27.1 µM)

## COc1ccc(Cc2ccc(OCCN(C)C)cc2)cc1
[2]
  MIC: > 25 µg/mL
[3]
  MIC: > 25 µg/mL

## CCN(CC)CCOc1ccc(C(c2ccc(OC)cc2)c2cn(S(=O)(=O)c3ccccc3)c3ccccc23)cc1 (centres undefined)
[2]
  MIC: 12.5 µg/mL (≈ 22 µM)
[3]
  MIC: 12.5 µg/mL (≈ 22 µM)

## COc1ccc(C(c2ccc(OCCN3CCCC3)cc2)c2cc3ccccc3c3ccccc23)cc1 (centres undefined)
[1]
  Selectivity index: 20
[2]
  MIC: 6.25 µg/mL (≈ 12.8 µM)
[3]
  MIC: 6.25 µg/mL (≈ 12.8 µM)
[4]
  MIC: 6.25 µg/mL (≈ 12.8 µM)

## COc1ccc(C(c2ccc(OCCN(C)C)cc2)c2cccnc2)cc1 (centres undefined)
[2]
  MIC: > 25 µg/mL
[3]
  MIC: > 25 µg/mL

## COc1ccc(C(c2ccc(OCCN3CCCCC3)cc2)c2cccnc2)cc1 (centres undefined)
[2]
  MIC: > 25 µg/mL
[3]
  MIC: > 25 µg/mL
[4]
  MIC: 12.5 µg/mL (≈ 31.1 µM)

## COc1ccc(C(c2ccc(OCCN3CCCCCC3)cc2)c2cn(S(=O)(=O)c3ccccc3)c3ccccc23)cc1 (centres undefined)
[2]
  MIC: 12.5 µg/mL (≈ 21 µM)
[3]
  MIC: 12.5 µg/mL (≈ 21 µM)
[4]
  MIC: 12.5 µg/mL (≈ 21 µM)
